Consider one molecule from ChEMBL document CHEMBL1157810, “Synthesis and evaluation of nitric oxide-releasing derivatives of farnesylthiosalicylic acid as anti-tumor agents” (Bioorg Med Chem, 2010).

A word on the IC50: it is the point on the concentration scale where inhibition reaches its midpoint.

The source made the active and inactive calls. The calls are words filed in the database; no cut-off is given here.

For test [1], the system named is U-251. Briefly: Cytotoxicity against human U251 cells after 48 hrs by MTT assay. The class given is functional, cell-based. The settings on record: U-251, 48 h. The method, boiled down: (§1)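 Cells at 5–10 × 10³/well grown overnight in RPMI-1640, then exposed in triplicate to a concentration series for 48 h. MTT (1 mg/mL) added for the final 4 h, formazan dissolved in DMSO, read at 570 nm against 595 nm reference. Untreated cells served as negative control, 1% Triton-treated cells as positive control. Inhibition calculated relative to negative-control OD. IC50 taken as concentration giving 50% growth inhibition.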
Background: Formazan colour is commonly taken as a measure of viable cells.

The nature of test [2]: Cytotoxicity against human U87 cells after 48 hrs by MTT assay. Format: functional, cell-based, U-87MG ATCC. The settings on record: U-87 MG. Put shortly:
as §1

Test [3] has as its system SGC-7901. As to the kind of experiment: Cytotoxicity against human SGC7901 cells after 48 hrs by MTT assay. The class given is functional, cell-based. The following applies: SGC-7901, 48 h. The method, boiled down: as §1
The test system of test [4] is MDA-MB-231. Briefly: Ratio of IC50 for FTA to IC50 for drug for cytotoxicity against human MDA-MB-231 cells after 48 hrs by MTT assay. The class given is functional.
The test system of test [5] is MDA-MB-231. Briefly: Ratio of IC50 for sorafenib to IC50 for drug for cytotoxicity against human MDA-MB-231 cells after 48 hrs by MTT assay. The class given is functional.
For test [6], the system named is MCF7. As to the kind of experiment: Induction of NO production in human MCF7 cells at 100 uM after 30 to 300 mins by Griess assay. Format: functional, cell-based. The method, boiled down:
(§2)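 Cells treated with compound at 100 µM. Nitrate/nitrite in cell lysates measured by Griess reaction at 540 nm over 30–300 min and quantified from a sodium nitrate standard curve. Diluent-treated cells gave background. Reported values are means of two experiments at 240 min post-treatment.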

The subject of test [7] is MDA-MB-231. Briefly: Induction of NO production in human MDA-MB-231 cells at 100 uM after 30 to 300 mins by Griess assay. The class given is functional, cell-based. Put shortly: as §2
Background: Griess reagent forms a coloured azo dye with nitrite.

The test system of test [8] is U-251. As to the kind of experiment: Induction of NO production in human U251 cells at 100 uM after 30 to 300 mins by Griess assay. Format: functional, cell-based. The method, boiled down: as §2
The test system of test [9] is U-87MG ATCC. Briefly: Induction of NO production in human U87 cells at 100 uM after 30 to 300 mins by Griess assay. The class given is functional, cell-based. The method, boiled down: as §2
The test system of test [10] is SGC-7901. As to the kind of experiment: Induction of NO production in human SGC7901 cells at 100 uM after 30 to 300 mins by Griess assay. Format: functional, cell-based. Put shortly:
as §2

Test [11] concerns MCF7. Briefly: Cytotoxicity against human MCF7 cells after 48 hrs by MTT assay. The settings on record: MCF7, 48 h. The class given is functional, cell-based. Put shortly:
as §1

For test [12], the system named is MDA-MB-231. Briefly: Cytotoxicity against human MDA-MB-231 cells after 48 hrs by MTT assay. The settings on record: MDA-MB-231, 48 h. The class given is functional, cell-based. Put shortly: as §1

For the molecule `CC(C)=CCC/C(C)=C/CC/C(C)=C/CSc1ccccc1C(=O)N1CCC[C@H]1C(=O)OCC#CCOc1no[n+]([O-])c1S(=O)(=O)c1ccccc1`, the half-maximal inhibitory concentration (IC50) in test [1] came out at 3.56 µM; in test [2] it was 13.5 µM; in test [3] it was 7.35 µM; in test [11], 5.49 µM; in test [12], 1.07 µM. Further, the “Ratio IC50” value in test [4] is 50; in test [5], 4. Moreover, the result in [6], in [7], in [8], in [9] and in [10] was Active.
